In ChEMBL document CHEMBL5058577, “EUbOPEN Chemogenomics Library 2 (Multiplex)” (2022):

Tested on: HEK-293T
Test: Multiplex assay against HEK293T
Type: toxicity, cell-based
Details: human
Outline: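 With compound added, live cells were imaged on a CQ1 microscope at 37°C and 5% CO2; staining with Hoechst33342, BioTracker Green Microtubule Cytoskeleton Dye, MitoTracker Red and Annexin V Alexa Fluor 680 had been done at seeding. The CellPathfinder machine-learning gating scheme split cells into Hoechst high-intensity objects or normal cells, normal cells into healthy, pyknosed or fragmented nuclei, and pyknosed cells into mitotic or apoptotic. The tubulin, mitochondrial-mass and membrane-permeability phenotypes are per cents of healthy-nucleus cells.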

[1] = 12 h, 1 µM, compound concentration 1 uM, replicate 1
[2] = 12 h, 1 µM, compound concentration 1 uM, replicate 2
[3] = 12 h, 10 µM, compound concentration 10 uM, replicate 1
[4] = 12 h, 10 µM, compound concentration 10 uM, replicate 2
[5] = 24 h, 1 µM, compound concentration 1 uM, replicate 1
[6] = 24 h, 1 µM, compound concentration 1 uM, replicate 2
[7] = 24 h, 10 µM, compound concentration 10 uM, replicate 1
[8] = 24 h, 10 µM, compound concentration 10 uM, replicate 2
[9] = 48 h, 1 µM, compound concentration 1 uM, replicate 1
[10] = 48 h, 1 µM, compound concentration 1 uM, replicate 2
[11] = 48 h, 10 µM, compound concentration 10 uM, replicate 1
[12] = 48 h, 10 µM, compound concentration 10 uM, replicate 2

Cc1sc2c(c1C)C(c1ccc(Cl)cc1)=N[C@@H](CC(=O)NCCCCCCCCNC(=O)COc1cccc3c1C(=O)N(C1CCC(=O)NC1=O)C3=O)c1nnc(C)n1-2 (stereo not given in full)
Population Apoptotic (%) [1]: 66%
Population Fragmented Nuclei (%) [1]: 5%
Population Healthy Nuclei (%) [1]: 55%
Population Hoechst High Intensity Objects (%) [1]: 9%
Population Membrane Permeable-Phenotype (%) [1]: 0%
Population Mitochondria Different-Phenotype (%) [1]: 73%
Population Mitotic Cells (%) [1]: 33%
Population Normal (%) [1]: 90%
Population Pyknosed Nuclei (%) [1]: 39%
Population Tubulin-Different-Phenotype (%) [1]: 49%
Total Cell Count [1]: 175
Population Apoptotic (%) [2]: 62%
Population Fragmented Nuclei (%) [2]: 6%
Population Healthy Nuclei (%) [2]: 69%
Population Hoechst High Intensity Objects (%) [2]: 30%
Population Mitochondria Different-Phenotype (%) [2]: 91%
Population Mitotic Cells (%) [2]: 37%
Population Normal (%) [2]: 69%
Population Pyknosed Nuclei (%) [2]: 24%
Population Tubulin-Different-Phenotype (%) [2]: 59%
Total Cell Count [2]: 205
Population Apoptotic (%) [3]: 60%
Population Fragmented Nuclei (%) [3]: 9%
Population Healthy Nuclei (%) [3]: 67%
Population Hoechst High Intensity Objects (%) [3]: 14%
Population Membrane Permeable-Phenotype (%) [3]: 0%
Population Mitochondria Different-Phenotype (%) [3]: 75%
Population Mitotic Cells (%) [3]: 39%
Population Normal (%) [3]: 85%
Population Pyknosed Nuclei (%) [3]: 23%
Population Tubulin-Different-Phenotype (%) [3]: 23%
Total Cell Count [3]: 363
Population Apoptotic (%) [4]: 53%
Population Fragmented Nuclei (%) [4]: 8%
Population Healthy Nuclei (%) [4]: 66%
Population Hoechst High Intensity Objects (%) [4]: 37%
Population Mitochondria Different-Phenotype (%) [4]: 87%
Population Mitotic Cells (%) [4]: 46%
Population Normal (%) [4]: 62%
Population Pyknosed Nuclei (%) [4]: 24%
Population Tubulin-Different-Phenotype (%) [4]: 39%
Total Cell Count [4]: 315
Population Apoptotic (%) [5]: 51%
Population Fragmented Nuclei (%) [5]: 7%
Population Healthy Nuclei (%) [5]: 61%
Population Hoechst High Intensity Objects (%) [5]: 6%
Population Membrane Permeable-Phenotype (%) [5]: 0%
Population Mitochondria Different-Phenotype (%) [5]: 58%
Population Mitotic Cells (%) [5]: 48%
Population Normal (%) [5]: 93%
Population Pyknosed Nuclei (%) [5]: 31%
Population Tubulin-Different-Phenotype (%) [5]: 22%
Total Cell Count [5]: 261
Population Apoptotic (%) [6]: 67%
Population Fragmented Nuclei (%) [6]: 6%
Population Healthy Nuclei (%) [6]: 70%
Population Hoechst High Intensity Objects (%) [6]: 30%
Population Mitochondria Different-Phenotype (%) [6]: 83%
Population Mitotic Cells (%) [6]: 32%
Population Normal (%) [6]: 69%
Population Pyknosed Nuclei (%) [6]: 23%
Population Tubulin-Different-Phenotype (%) [6]: 31%
Total Cell Count [6]: 231
Population Apoptotic (%) [7]: 52%
Population Fragmented Nuclei (%) [7]: 11%
Population Healthy Nuclei (%) [7]: 64%
Population Hoechst High Intensity Objects (%) [7]: 12%
Population Membrane Permeable-Phenotype (%) [7]: 0%
Population Mitochondria Different-Phenotype (%) [7]: 64%
Population Mitotic Cells (%) [7]: 47%
Population Normal (%) [7]: 87%
Population Pyknosed Nuclei (%) [7]: 24%
Population Tubulin-Different-Phenotype (%) [7]: 19%
Total Cell Count [7]: 397
Population Apoptotic (%) [8]: 57%
Population Fragmented Nuclei (%) [8]: 9%
Population Healthy Nuclei (%) [8]: 60%
Population Hoechst High Intensity Objects (%) [8]: 39%
Population Mitochondria Different-Phenotype (%) [8]: 86%
Population Mitotic Cells (%) [8]: 42%
Population Normal (%) [8]: 60%
Population Pyknosed Nuclei (%) [8]: 30%
Total Cell Count [8]: 346
Population Apoptotic (%) [9]: 55%
Population Fragmented Nuclei (%) [9]: 7%
Population Healthy Nuclei (%) [9]: 58%
Population Hoechst High Intensity Objects (%) [9]: 2%
Population Membrane Permeable-Phenotype (%) [9]: 0%
Population Mitochondria Different-Phenotype (%) [9]: 56%
Population Mitotic Cells (%) [9]: 44%
Population Normal (%) [9]: 97%
Population Pyknosed Nuclei (%) [9]: 33%
Population Tubulin-Different-Phenotype (%) [9]: 30%
Total Cell Count [9]: 284
Population Apoptotic (%) [10]: 67%
Population Fragmented Nuclei (%) [10]: 9%
Population Healthy Nuclei (%) [10]: 65%
Population Hoechst High Intensity Objects (%) [10]: 15%
Population Mitochondria Different-Phenotype (%) [10]: 78%
Population Mitotic Cells (%) [10]: 32%
Population Normal (%) [10]: 84%
Population Pyknosed Nuclei (%) [10]: 25%
Population Tubulin-Different-Phenotype (%) [10]: 42%
Total Cell Count [10]: 289
Population Apoptotic (%) [11]: 48%
Population Fragmented Nuclei (%) [11]: 9%
Population Healthy Nuclei (%) [11]: 55%
Population Hoechst High Intensity Objects (%) [11]: 14%
Population Membrane Permeable-Phenotype (%) [11]: 0%
Population Mitochondria Different-Phenotype (%) [11]: 51%
Population Mitotic Cells (%) [11]: 51%
Population Normal (%) [11]: 85%
Population Pyknosed Nuclei (%) [11]: 35%
Population Tubulin-Different-Phenotype (%) [11]: 17%
Total Cell Count [11]: 403
Population Apoptotic (%) [12]: 65%
Population Fragmented Nuclei (%) [12]: 15%
Population Healthy Nuclei (%) [12]: 52%
Population Hoechst High Intensity Objects (%) [12]: 31%
Population Mitochondria Different-Phenotype (%) [12]: 76%
Population Mitotic Cells (%) [12]: 34%
Population Normal (%) [12]: 69%
Population Pyknosed Nuclei (%) [12]: 31%
Population Tubulin-Different-Phenotype (%) [12]: 31%
Total Cell Count [12]: 300
